According to ChEMBL document CHEMBL2424622, “Development of amino-pyrimidine inhibitors of c-Jun N-terminal kinase (JNK): kinase profiling guided optimization of a 1,2,3-benzotriazole lead” (Bioorg Med Chem Lett, 2013):
pIC50: −log10 of the molar value.

Tests used:
[1] = target: Wee1-like protein kinase (Homo sapiens) (UniProt P30291); experiment: Competitive binding affinity to WEE1 (unknown origin) at 10 uM in presence of ATP relative to control
[2] = target: Casein kinase I isoform gamma-3 (Homo sapiens) (UniProt Q9Y6M4); experiment: Competitive binding affinity to CSNK1G3 (unknown origin) at 10 uM in presence of ATP relative to control
Chain of Casein kinase I isoform gamma-3 (Homo sapiens) (Q9Y6M4 whole entry, looked up, canonical isoform): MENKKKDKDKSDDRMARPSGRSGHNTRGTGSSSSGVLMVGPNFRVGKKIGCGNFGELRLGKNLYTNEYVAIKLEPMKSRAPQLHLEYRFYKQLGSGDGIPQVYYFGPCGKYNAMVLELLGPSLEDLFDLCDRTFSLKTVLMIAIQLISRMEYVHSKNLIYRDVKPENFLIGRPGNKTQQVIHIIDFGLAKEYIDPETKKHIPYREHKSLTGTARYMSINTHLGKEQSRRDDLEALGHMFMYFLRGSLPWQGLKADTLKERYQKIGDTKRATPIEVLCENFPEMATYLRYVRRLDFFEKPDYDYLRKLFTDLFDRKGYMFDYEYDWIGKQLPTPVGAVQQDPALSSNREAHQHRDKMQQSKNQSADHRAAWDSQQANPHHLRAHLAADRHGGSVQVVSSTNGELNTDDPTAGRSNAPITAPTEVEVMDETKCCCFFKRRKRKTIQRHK

[3] = target: Serine/threonine-protein kinase N2 (Homo sapiens) (UniProt Q16513); experiment: Competitive binding affinity to PKN2 (unknown origin) at 10 uM in presence of ATP relative to control
Chain of Serine/threonine-protein kinase N2 (Homo sapiens) (Q16513 whole entry, looked up): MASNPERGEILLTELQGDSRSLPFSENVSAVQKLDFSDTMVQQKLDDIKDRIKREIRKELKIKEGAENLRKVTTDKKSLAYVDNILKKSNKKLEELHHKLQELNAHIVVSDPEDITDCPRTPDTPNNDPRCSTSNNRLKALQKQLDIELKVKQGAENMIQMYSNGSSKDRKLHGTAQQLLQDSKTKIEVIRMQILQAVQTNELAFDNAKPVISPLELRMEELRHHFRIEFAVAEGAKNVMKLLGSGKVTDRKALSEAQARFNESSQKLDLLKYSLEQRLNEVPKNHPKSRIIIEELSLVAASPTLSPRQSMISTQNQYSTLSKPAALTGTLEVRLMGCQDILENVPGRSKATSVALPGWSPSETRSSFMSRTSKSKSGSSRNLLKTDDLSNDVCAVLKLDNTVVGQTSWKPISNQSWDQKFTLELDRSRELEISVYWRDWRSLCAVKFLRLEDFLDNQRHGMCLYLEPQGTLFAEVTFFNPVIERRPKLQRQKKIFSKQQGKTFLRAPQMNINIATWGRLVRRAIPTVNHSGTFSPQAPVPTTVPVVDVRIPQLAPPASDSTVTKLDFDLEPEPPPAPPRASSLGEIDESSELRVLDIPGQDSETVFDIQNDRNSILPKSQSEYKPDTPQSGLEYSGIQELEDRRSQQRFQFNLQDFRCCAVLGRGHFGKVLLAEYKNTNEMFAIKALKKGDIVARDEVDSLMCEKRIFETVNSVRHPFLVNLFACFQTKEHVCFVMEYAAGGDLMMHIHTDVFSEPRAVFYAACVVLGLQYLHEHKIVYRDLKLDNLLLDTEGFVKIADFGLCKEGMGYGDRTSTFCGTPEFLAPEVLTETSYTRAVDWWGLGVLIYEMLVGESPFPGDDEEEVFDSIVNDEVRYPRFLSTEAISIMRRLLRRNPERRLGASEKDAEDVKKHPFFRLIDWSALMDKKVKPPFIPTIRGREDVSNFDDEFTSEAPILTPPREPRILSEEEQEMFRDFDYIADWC
Outline: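 In vitro ATP-site competition binding assay across a diverse panel of 128 kinases, with compound tested at a single concentration. Kinase selectivity scores (S15) were calculated from the panel profiles.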

[4] = system: Mast/stem cell growth factor receptor Kit (Homo sapiens), P10721 [V559D]; experiment: Competitive binding affinity to KIT V559D mutant (unknown origin) at 10 uM in presence of ATP relative to control
Chain of Mast/stem cell growth factor receptor Kit (Homo sapiens), P10721 [V559D] (P10721 whole entry V559D): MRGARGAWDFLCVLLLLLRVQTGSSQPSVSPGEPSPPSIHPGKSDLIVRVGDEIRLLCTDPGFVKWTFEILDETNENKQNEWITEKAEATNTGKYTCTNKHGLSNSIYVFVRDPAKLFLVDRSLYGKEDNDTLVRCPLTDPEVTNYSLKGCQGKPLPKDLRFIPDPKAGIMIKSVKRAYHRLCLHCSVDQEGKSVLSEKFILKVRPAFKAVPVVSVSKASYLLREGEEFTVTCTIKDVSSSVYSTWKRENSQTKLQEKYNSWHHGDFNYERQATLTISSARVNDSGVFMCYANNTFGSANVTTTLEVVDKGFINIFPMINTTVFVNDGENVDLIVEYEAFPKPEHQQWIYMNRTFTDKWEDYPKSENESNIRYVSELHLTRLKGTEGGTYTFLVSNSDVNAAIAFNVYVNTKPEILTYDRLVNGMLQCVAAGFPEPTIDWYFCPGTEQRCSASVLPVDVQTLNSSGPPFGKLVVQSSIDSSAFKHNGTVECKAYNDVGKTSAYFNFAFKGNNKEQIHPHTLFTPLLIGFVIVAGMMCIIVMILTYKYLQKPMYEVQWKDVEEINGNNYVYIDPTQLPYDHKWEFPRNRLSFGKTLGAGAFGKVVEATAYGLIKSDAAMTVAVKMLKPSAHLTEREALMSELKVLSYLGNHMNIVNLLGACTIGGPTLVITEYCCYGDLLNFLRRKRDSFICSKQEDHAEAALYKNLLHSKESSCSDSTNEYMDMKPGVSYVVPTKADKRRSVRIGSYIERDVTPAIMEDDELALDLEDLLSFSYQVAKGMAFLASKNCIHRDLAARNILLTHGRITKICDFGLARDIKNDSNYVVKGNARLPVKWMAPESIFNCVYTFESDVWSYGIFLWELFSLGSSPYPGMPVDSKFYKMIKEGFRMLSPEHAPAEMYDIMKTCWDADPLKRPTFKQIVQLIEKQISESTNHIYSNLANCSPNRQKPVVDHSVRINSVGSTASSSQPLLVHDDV

[5] = target: Glycogen synthase kinase-3 alpha (Homo sapiens, UniProt P49840); experiment: Competitive binding affinity to GSK3alpha (unknown origin) at 10 uM in presence of ATP relative to control
Outline: (§1)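 In vitro ATP-site competition binding format, run as one member of a diverse 128-kinase profiling panel. Each compound was tested at a single concentration across the whole panel.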

[6] = target: T1, Activin receptor type-1 (Homo sapiens) (UniProt Q04771); experiment: Competitive binding affinity to ACVR1 (unknown origin) at 10 uM in presence of ATP relative to control
T1 sequence (whole entry): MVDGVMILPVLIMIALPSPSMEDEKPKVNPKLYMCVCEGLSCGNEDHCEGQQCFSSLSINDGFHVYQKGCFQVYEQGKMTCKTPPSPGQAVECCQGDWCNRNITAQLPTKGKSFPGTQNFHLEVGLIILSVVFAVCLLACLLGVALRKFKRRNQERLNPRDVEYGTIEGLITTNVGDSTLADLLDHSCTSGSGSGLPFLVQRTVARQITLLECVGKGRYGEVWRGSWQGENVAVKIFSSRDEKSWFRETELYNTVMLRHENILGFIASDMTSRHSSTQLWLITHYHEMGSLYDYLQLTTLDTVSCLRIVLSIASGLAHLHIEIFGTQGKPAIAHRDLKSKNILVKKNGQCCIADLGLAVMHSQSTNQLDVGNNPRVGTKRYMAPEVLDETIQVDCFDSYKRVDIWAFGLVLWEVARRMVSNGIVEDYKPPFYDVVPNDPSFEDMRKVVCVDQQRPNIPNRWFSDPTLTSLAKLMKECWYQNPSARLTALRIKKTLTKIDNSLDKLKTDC

[7] = target: RAC-beta serine/threonine-protein kinase (Homo sapiens) (UniProt P31751); experiment: Competitive binding affinity to AKT2 (unknown origin) at 10 uM in presence of ATP relative to control
Chain of RAC-beta serine/threonine-protein kinase (Homo sapiens) (P31751 whole entry): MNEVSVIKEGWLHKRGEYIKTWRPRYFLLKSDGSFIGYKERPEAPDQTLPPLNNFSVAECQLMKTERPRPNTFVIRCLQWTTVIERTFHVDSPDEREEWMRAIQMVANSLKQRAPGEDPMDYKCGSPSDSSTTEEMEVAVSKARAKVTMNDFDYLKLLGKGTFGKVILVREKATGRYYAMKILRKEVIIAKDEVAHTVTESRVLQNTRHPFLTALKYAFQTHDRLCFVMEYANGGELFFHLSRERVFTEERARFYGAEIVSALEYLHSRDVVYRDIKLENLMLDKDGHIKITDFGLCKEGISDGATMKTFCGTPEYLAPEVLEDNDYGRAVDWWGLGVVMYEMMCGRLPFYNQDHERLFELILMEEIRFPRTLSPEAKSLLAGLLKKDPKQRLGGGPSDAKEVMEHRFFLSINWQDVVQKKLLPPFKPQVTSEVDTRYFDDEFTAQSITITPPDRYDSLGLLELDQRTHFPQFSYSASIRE

[8] = target: T2, Serine/threonine-protein kinase Nek5 (Homo sapiens) (UniProt Q6P3R8); experiment: Competitive binding affinity to NEK5 (unknown origin) at 10 uM in presence of ATP relative to control
T2 sequence (whole entry): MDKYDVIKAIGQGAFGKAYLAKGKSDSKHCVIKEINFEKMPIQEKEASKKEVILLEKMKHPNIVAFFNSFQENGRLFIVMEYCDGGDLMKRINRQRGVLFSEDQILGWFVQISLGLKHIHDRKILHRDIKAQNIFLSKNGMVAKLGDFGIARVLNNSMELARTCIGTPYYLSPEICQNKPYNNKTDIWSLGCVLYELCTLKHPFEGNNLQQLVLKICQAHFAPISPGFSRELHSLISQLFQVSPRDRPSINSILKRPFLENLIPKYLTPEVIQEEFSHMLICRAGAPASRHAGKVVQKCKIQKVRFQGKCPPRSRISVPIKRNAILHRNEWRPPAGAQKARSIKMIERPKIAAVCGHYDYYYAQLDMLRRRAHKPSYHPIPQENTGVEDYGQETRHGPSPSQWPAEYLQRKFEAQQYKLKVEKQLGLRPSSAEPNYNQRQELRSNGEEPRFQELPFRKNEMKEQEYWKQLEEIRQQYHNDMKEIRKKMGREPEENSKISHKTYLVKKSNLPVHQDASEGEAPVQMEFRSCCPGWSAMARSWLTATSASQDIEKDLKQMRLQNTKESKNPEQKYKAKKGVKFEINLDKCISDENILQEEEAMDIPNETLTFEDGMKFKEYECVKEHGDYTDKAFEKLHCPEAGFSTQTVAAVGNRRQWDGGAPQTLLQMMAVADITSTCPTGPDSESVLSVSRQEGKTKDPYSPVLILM

[9] = target: Cyclin-dependent kinase 19 (Homo sapiens) (UniProt Q9BWU1); experiment: Competitive binding affinity to CDK19 (unknown origin) at 10 uM in presence of ATP relative to control
Chain of Cyclin-dependent kinase 19 (Homo sapiens) (Q9BWU1 whole entry, looked up): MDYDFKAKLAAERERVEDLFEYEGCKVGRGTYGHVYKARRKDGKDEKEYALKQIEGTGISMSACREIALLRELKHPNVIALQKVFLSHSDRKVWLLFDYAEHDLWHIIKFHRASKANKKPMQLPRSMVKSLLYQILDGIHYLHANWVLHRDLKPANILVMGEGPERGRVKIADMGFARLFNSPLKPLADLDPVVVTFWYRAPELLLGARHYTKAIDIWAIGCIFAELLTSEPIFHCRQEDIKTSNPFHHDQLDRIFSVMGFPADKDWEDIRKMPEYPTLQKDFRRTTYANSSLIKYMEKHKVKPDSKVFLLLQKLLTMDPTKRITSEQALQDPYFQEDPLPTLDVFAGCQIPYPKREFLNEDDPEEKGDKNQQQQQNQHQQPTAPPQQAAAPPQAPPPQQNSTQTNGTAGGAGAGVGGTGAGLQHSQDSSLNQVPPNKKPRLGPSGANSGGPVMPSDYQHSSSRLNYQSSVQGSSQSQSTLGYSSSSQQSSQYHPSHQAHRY

[10] = target: T3, Dual specificity mitogen-activated protein kinase kinase 6 (Homo sapiens) (UniProt P52564); experiment: Competitive binding affinity to MEK6 (unknown origin) at 10 uM in presence of ATP relative to control
T3 sequence (whole entry): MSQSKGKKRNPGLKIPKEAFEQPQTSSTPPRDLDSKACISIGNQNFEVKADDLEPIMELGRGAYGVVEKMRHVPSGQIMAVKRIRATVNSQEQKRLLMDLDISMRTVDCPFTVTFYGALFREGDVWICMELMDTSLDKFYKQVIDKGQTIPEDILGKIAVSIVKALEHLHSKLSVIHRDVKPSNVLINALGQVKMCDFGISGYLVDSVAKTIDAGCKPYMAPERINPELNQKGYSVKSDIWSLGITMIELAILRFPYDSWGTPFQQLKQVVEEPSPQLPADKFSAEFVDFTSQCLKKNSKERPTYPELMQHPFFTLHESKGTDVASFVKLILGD

[11] = target: Cyclin-dependent kinase 11B (Homo sapiens, UniProt P21127); experiment: Competitive binding affinity to CDC2L1 (unknown origin) at 10 uM in presence of ATP relative to control; outline: as §1
Chain of Cyclin-dependent kinase 11B (P21127 whole entry): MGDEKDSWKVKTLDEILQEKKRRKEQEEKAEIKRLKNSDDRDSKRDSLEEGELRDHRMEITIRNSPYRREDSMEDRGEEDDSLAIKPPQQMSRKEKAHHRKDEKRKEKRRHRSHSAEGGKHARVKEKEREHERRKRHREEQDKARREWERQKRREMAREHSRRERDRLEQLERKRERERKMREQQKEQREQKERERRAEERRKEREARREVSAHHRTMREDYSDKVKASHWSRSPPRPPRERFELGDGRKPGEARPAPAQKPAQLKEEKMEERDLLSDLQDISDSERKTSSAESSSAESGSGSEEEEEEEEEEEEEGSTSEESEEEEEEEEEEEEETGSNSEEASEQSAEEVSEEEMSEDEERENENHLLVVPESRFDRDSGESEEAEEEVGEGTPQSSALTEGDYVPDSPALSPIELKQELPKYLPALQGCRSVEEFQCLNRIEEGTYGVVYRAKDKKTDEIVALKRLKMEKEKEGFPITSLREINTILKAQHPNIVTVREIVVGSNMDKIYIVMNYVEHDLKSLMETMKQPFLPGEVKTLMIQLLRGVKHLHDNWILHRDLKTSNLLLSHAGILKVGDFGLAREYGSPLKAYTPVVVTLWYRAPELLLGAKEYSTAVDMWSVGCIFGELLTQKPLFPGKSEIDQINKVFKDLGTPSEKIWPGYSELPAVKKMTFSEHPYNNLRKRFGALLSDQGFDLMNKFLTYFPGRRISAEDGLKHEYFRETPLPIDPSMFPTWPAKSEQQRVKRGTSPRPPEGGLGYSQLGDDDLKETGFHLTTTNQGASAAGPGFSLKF

[12] = system: HCT-116; experiment: Cytotoxicity against human HCT116 cells assessed as cell viability by WST-1 reduction assay; type: cell-based
Outline: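 Cytotoxicity was measured in an HCT-116 cell proliferation assay as reduction of WST-1 reagent. Values are the mean of at least three experiments.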

Chain of Wee1-like protein kinase (Homo sapiens) (P30291 whole entry, looked up, canonical isoform): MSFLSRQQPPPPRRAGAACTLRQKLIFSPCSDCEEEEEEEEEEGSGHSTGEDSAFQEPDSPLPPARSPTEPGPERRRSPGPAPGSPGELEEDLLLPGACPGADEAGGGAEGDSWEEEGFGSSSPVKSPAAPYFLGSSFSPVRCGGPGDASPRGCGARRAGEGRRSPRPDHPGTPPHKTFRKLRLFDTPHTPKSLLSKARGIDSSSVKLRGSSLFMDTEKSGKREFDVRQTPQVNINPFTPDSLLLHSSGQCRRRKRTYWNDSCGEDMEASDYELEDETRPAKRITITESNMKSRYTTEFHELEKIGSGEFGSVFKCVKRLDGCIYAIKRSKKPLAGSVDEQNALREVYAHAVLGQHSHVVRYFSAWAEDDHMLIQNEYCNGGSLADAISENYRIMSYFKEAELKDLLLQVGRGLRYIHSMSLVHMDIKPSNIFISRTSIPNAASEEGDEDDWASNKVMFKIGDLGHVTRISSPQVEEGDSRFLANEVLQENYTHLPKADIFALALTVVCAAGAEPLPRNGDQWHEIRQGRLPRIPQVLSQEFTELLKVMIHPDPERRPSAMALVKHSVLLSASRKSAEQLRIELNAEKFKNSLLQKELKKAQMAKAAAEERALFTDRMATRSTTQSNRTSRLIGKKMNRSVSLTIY

Row | SMILES | inhibition [1] | inhibition [2] | inhibition [3] | inhibition [4] | inhibition [5] | inhibition [6] | inhibition [7] | inhibition [8] | inhibition [9] | inhibition [10] | inhibition [11] | pIC50 [12]
1 | O[C@H]1CC[C@H](Nc2nccc(-n3ccc4ccccc43)n2)CC1 | < 50% | < 50% | < 50% | 73% | 91% | < 50% | < 50% | < 50% | 70% | 90% | 97% | 
2 | N[C@H]1CC[C@H](Nc2nccc(-n3nnc4ccccc43)n2)CC1 |  |  |  |  |  |  |  |  |  |  |  | 6.11
3 | CS(=O)(=O)CCCOc1cccc2c1ccn2-c1ccnc(N[C@H]2CC[C@H](C(=O)N3CCC(O)CC3)CC2)n1 |  |  |  |  | > 85% |  |  | > 85% |  | > 85% | > 85% | 
4 | O=C([C@H]1CC[C@H](Nc2nccc(-n3nnc4ccccc43)n2)CC1)N1CCOCC1 |  |  |  |  |  |  |  |  |  |  |  | 4.70

Second part, led by results:

Row | inhibition [1] | inhibition [2] | inhibition [3] | inhibition [4] | inhibition [5] | inhibition [6] | inhibition [7] | inhibition [8] | inhibition [9] | inhibition [10] | inhibition [11] | SMILES | pIC50 [12]
5 | < 50% | < 50% | < 50% | 92% | 99% | < 50% | < 50% | 71% | < 50% | 90% | 97% | O[C@H]1CC[C@H](Nc2nccc(-n3ncc4ccccc43)n2)CC1 | 
6 |  |  | 67% | 99% | 97% | < 50% | < 50% |  |  |  |  | O[C@H]1CC[C@H](Nc2nccc(-c3n[nH]c4ccccc34)n2)CC1 | 
7 | < 50% | 96% | 69% | 91% | 100% | < 50% | < 50% | 95% | 82% | 96% | 100% | O[C@H]1CC[C@H](Nc2nccc(-n3nnc4ccccc43)n2)CC1 | 5.92
